Measured values taken from ChEMBL document CHEMBL1129431, “Derivatives of (R)- and (S)-5-fluoro-8-hydroxy-2-(dipropylamino)tetralin: synthesis and interactions with 5-HT1A receptors” (J Med Chem, 1996).
Where “and” joins values, the source holds several entries; their conditions need not be identical. Equal values may be shown once.

Columns and labels:
[1] = target: T1, 5-hydroxytryptamine receptor 1A (Rattus norvegicus, UniProt P19327); assay: Binding affinity against rat hippocampal 5-hydroxytryptamine 1A (5-HT1A) receptor determined using [3H]8-OH-DPAT as radioligand; format: tissue-based, Hippocampus
T1 sequence (P19327 whole entry): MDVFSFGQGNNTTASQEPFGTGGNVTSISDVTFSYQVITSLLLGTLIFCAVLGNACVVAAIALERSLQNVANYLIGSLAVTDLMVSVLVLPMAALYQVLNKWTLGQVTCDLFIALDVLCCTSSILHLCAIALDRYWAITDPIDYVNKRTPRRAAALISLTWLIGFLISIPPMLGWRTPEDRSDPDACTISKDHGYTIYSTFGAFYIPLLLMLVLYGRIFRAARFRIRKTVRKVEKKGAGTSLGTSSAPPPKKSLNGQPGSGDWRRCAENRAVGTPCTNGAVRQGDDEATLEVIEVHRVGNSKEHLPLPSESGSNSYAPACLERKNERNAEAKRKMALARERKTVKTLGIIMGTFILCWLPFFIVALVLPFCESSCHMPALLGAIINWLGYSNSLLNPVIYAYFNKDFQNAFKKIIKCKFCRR

[2] = target: T2, 5-hydroxytryptamine receptor 1A (Rattus norvegicus) (UniProt P19327); assay: Effect on 5-hydroxytryptamine 1A receptor mediated inhibition of VIP-stimulated cAMP production at dose of 1 uM; format: functional; settings: values are per cent of control
T2 sequence (whole entry): T1 sequence (P19327 whole entry)
Method in brief: (§1)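 GH4ZD10 cells expressing rat 5-HT1A receptors were detached with EBSS plus 1 mM EDTA and resuspended to ~1×10^7 cells/mL in Ham's F10 with 0.01% ascorbic acid and 0.1 mM IBMX. After 1 h preincubation at 37 °C they were diluted to 0.8-1.5×10^6 cells/mL, then incubated 20 min at 37 °C with VIP (39 nM final) plus compound, alone or with 5-HT, in duplicate. The reaction was stopped by boiling. cAMP was measured in triplicate by protein-binding assay and expressed as % of the VIP-stimulated response.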

[3] = target: T2, 5-hydroxytryptamine receptor 1A (Rattus norvegicus); assay: Effect on 5-hydroxytryptamine 1A receptor mediated inhibition of VIP-stimulated cAMP production at dose of 10 uM; format: functional; settings: values are per cent of control; method in brief: as §1
[4] = target: T2, 5-hydroxytryptamine receptor 1A (Rattus norvegicus); assay: Effect on 5-hydroxytryptamine 1A receptor mediated inhibition of VIP-stimulated cAMP production at dose of 0.1 uM + 1 uM 5-HT.; format: functional; settings: values are per cent of control; method in brief: as §1
[5] = target: T2, 5-hydroxytryptamine receptor 1A (Rattus norvegicus); assay: Effect against 5-hydroxytryptamine 1A receptor mediated inhibition of VIP-stimulated cAMP production at 0.1 uM dose; format: functional; settings: values are per cent of control; method in brief: as §1
[6] = target: T2, 5-hydroxytryptamine receptor 1A (Rattus norvegicus); assay: Effect on 5-hydroxytryptamine 1A receptor mediated inhibition of VIP-stimulated cAMP production at dose of 1 uM+ 1 uM 5-HT.; format: functional; settings: values are per cent of control
Method in brief: (§2)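 GH4ZD10 cells expressing rat 5-HT1A receptors, detached with EDTA-supplemented Ca/Mg-free EBSS and resuspended in Ham's F10 with 0.01% ascorbic acid and 0.1 mM IBMX. Preincubated 1 h at 37 °C, then 0.8-1.5×10^6 cells/mL incubated 20 min at 37 °C with VIP (39 nM final) plus compounds. Duplicate samples stopped by boiling. cAMP measured in triplicate by protein-binding assay. Results are given as % of the VIP-stimulated response.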

[7] = target: T2, 5-hydroxytryptamine receptor 1A (Rattus norvegicus); assay: (§3) Effect on 5-hydroxytryptamine 1A receptor mediated inhibition of VIP-stimulated cAMP production at dose of 0.1 uM + 10 uM 5-HT.; format: functional; settings: values are per cent of control; method in brief: as §2
[8] = target: T2, 5-hydroxytryptamine receptor 1A (Rattus norvegicus); assay: Effect on 5-hydroxytryptamine 1A receptor mediated inhibition of VIP-stimulated cAMP production at dose of 0+ 1 uM 5-HT.; format: functional; settings: values are per cent of control; method in brief: as §2
[9] = target: T2, 5-hydroxytryptamine receptor 1A (Rattus norvegicus); assay: Effect on 5-hydroxytryptamine 1A receptor mediated inhibition of VIP-stimulated cAMP production at dose of 0.1 uM + 0.1 uM 5-HT.; format: functional; settings: values are per cent of control; method in brief: as §2
[10] = target: T2, 5-hydroxytryptamine receptor 1A (Rattus norvegicus); assay: Effect on 5-hydroxytryptamine 1A receptor mediated inhibition of VIP-stimulated cAMP production at dose of 1 uM+ 10 uM 5-HT.; format: functional; settings: values are per cent of control; method in brief: as §1
[11] = target: T2, 5-hydroxytryptamine receptor 1A (Rattus norvegicus); assay: Effect on 5-hydroxytryptamine 1A receptor mediated inhibition of VIP-stimulated cAMP production at dose of 1 uM+ 0.1 uM 5-HT.; format: functional; settings: values are per cent of control; method in brief: as §2
[12] = target: T2, 5-hydroxytryptamine receptor 1A (Rattus norvegicus); assay: Effect on 5-hydroxytryptamine 1A receptor mediated inhibition of VIP-stimulated cAMP production at dose of 1 uM+ 50 uM 5-HT.; format: functional; settings: values are per cent of control; method in brief: as §2
[13] = target: T2, 5-hydroxytryptamine receptor 1A (Rattus norvegicus); assay: Effect on 5-hydroxytryptamine 1A receptor mediated inhibition of VIP-stimulated cAMP production at dose of 50 uM; format: functional; settings: values are per cent of control; method in brief: as §2
[14] = target: T2, 5-hydroxytryptamine receptor 1A (Rattus norvegicus); assay: Effect on 5-hydroxytryptamine 1A receptor mediated inhibition of VIP-stimulated cAMP production at dose of 0.05 uM; format: functional; settings: values are per cent of control; method in brief: as §2
[15] = target: T2, 5-hydroxytryptamine receptor 1A (Rattus norvegicus); assay: Effect on 5-hydroxytryptamine 1A receptor mediated inhibition of VIP-stimulated cAMP production at dose of 30 uM; format: functional; settings: values are per cent of control; method in brief: as §1
[16] = target: T2, 5-hydroxytryptamine receptor 1A (Rattus norvegicus); assay: as §3; format: functional; settings: values are per cent of control; method in brief: as §1; remark: listed apart in the source
[17] = target: T2, 5-hydroxytryptamine receptor 1A (Rattus norvegicus); settings: 0.05 uM

SMILES | Ki [1] | response, % of control [2] | response, % of control [4] | other results
CCCN(CCC)[C@H]1CCc2cccc(-c3cccs3)c2C1 | 5.5 nM |  |  | 
CCCN(CCC)[C@H]1CCc2c(F)ccc(-c3cccs3)c2C1 [listing 1 of 3 here] | 32.7 nM |  |  | 
CCCN(CCC)[C@H]1CCc2c(F)ccc(-c3cccs3)c2C1 [listing 2 of 3 here] | 32.7 nM |  |  | 
CCCN(CCC)[C@H]1CCc2c(F)ccc(OS(=O)(=O)C(F)(F)F)c2C1 | 490 nM |  |  | 
CCCN(CCC)[C@@H]1CCc2cccc(-c3ccco3)c2C1 | 9.3 nM |  |  | 
CCCN(CCC)[C@@H]1CCc2c(F)ccc(C(C)=O)c2C1 | 6.9 nM |  |  | 
CCCN(CCC)[C@H]1CCc2c(F)ccc(-c3ccco3)c2C1 |  | 98% | 56% | response, % of control [3]: 98%; response, % of control [5]: 100%
CCCN(CCCCN1C(=O)CC2(CCCC2)CC1=O)[C@@H]1CCc2c(F)ccc(-c3ccco3)c2C1 | 1.1 nM | 60% |  | response, % of control [6]: 60%; response, % of control [7]: 54%; response, % of control [8]: 62%; response, % of control [9]: 57%
CCCN(CCC)[C@H]1CCc2cccc(O)c2C1 |  | 61% | 43% | response, % of control [6]: 47%; response, % of control [3]: 62%; response, % of control [5]: 74%
CCCN(CCC)[C@H]1CCc2c(F)ccc(C(C)=O)c2C1 [listing 1 of 2 here] | 13.6 nM |  |  | 
CCCN(CCC)[C@@H]1CCc2cccc(-c3cccs3)c2C1 | 8.4 nM |  |  | 
CCCN(CCCCN1C(=O)CC2(CCCC2)CC1=O)[C@H]1CCc2c(F)ccc(-c3ccco3)c2C1 | 7.5 nM |  | 62% | response, % of control [10]: 68%; response, % of control [11]: 58% and 66%
CCCN(CCC)[C@H]1CCc2c(F)ccc(-c3cccs3)c2C1 [listing 3 of 3 here] |  | 96% | 57% | response, % of control [3]: 88%; response, % of control [5]: 99%
CCCN(CCC)[C@@H]1CCc2cccc(S(=O)(=O)C(F)(F)F)c2C1 | 3.8 nM |  |  | 
CCCN(CCCCN1C(=O)CC2(CCCC2)CC1=O)[C@@H]1CCc2c(F)ccc(OC)c2C1 | < 0.3 nM | 56% | 56% | response, % of control [12]: 40%; response, % of control [13]: 41%; response, % of control [14]: 62%
CCCN(CCC)[C@@H]1CCc2c(F)ccc(-c3ccco3)c2C1 |  | 97% | 60% | response, % of control [3]: 84%; response, % of control [5]: 106% and 98%; response, % of control [15]: 79%; response, % of control [16]: 61%
CCCN(CCC)[C@@H]1CCc2c(F)ccc(OS(=O)(=O)C(F)(F)F)c2C1 | 18.5 nM |  |  | 
CCCN(CCC)[C@H]1CCc2c(F)cccc2C1 | 250 nM |  |  | 
CCCN(CCC)[C@H]1CCc2cccc(S(=O)(=O)C(F)(F)F)c2C1 | 9.5 nM |  |  | 
CCCN(CCCCN1C(=O)CC2(CCCC2)CC1=O)[C@H]1CCc2c(F)ccc(OS(=O)(=O)C(F)(F)F)c2C1 | 177 nM | 90% | 68% | response, % of control [13]: 65%; response, % of control [14]: 98%
CCCN(CCCCN1C(=O)CC2(CCCC2)CC1=O)[C@H]1CCc2c(F)ccc(O)c2C1 | 18.2 nM | 91% |  | response, % of control [13]: 82%; response, % of control [17]: 68%; response, % of control [14]: 95%
CCCN(CCC)[C@H]1CCc2c(F)ccc(C(C)=O)c2C1 [listing 2 of 2 here] |  | 98% | 57% | response, % of control [3]: 97%; response, % of control [5]: 90%
